Assay: Inhibition of Trypanosoma vivax IAG-NH expressed in Escherichia coli WK6 cells
Method in brief: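 Recombinant N-terminal His6-tagged enzyme, purified by Ni-NTA affinity and Superdex-200 gel filtration, concentration per monomer from ε280 47752 M-1cm-1. […] Initial rates fitted to competitive inhibition equation.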

Which Ki does the source give for `N#Cc1cccc(CN2C[C@H](O)[C@H](O)[C@H]2CO)c1` here?
The Ki was 3800 nM.

With `OC[C@@H]1[C@@H](O)[C@@H](O)CN1Cc1ccccc1` as the molecule, how does the Ki read?
The Ki was 59000 nM.

With `COc1ccc(CN2C[C@H](O)[C@H](O)[C@H]2CO)cn1` as the molecule, how does the Ki read?
The Ki was 32000 nM.

With `OC[C@@H]1[C@@H](O)[C@@H](O)CN1Cc1ccncc1` as the molecule, how does the Ki read?
The Ki was 20000 nM.

Which Ki does the source give for `OC[C@@H]1[C@@H](O)[C@@H](O)CN1Cc1ccnc2ccccc12` here?
The Ki was 29000 nM.

Which Ki does the source give for `Cc1nc(-c2ccccc2)ncc1CN1C[C@H](O)[C@H](O)[C@H]1CO` here?
The Ki was 43000 nM.

Which Ki does the source give for `OC[C@@H]1[C@@H](O)[C@@H](O)CN1Cc1ccc(I)cc1` here?
The Ki was 4300 nM.

For `OC[C@@H]1[C@@H](O)[C@@H](O)CN1Cc1ccc2ccccc2c1`, which Ki is on record?
The Ki was 2000 nM.

For `O=[N+]([O-])c1ccc(CN2C[C@H](O)[C@H](O)[C@H]2CO)cc1`, which Ki is on record?
The Ki was 7500 nM.

With `OC[C@@H]1[C@@H](O)[C@@H](O)CN1Cc1ccc(-n2cccc2)cc1` as the molecule, how does the Ki read?
Its Ki is 1000 nM.

For `OC[C@@H]1[C@@H](O)[C@@H](O)CN1Cc1ccc(-n2cccn2)cc1`, which Ki is on record?
The Ki was 1200 nM.

With `Cc1nn(-c2ccccc2)nc1CN1C[C@H](O)[C@H](O)[C@H]1CO` as the molecule, how does the Ki read?
The Ki was 63 nM.

Which Ki does the source give for `O=[N+]([O-])c1cccc(CN2C[C@H](O)[C@H](O)[C@H]2CO)c1` here?
The Ki was 23000 nM.

With `OC[C@@H]1[C@@H](O)[C@@H](O)CN1Cc1ccc2ccccc2n1` as the molecule, how does the Ki read?
The Ki was 180 nM.

For `OC[C@@H]1[C@@H](O)[C@@H](O)CN1Cc1cccc2cccnc12`, which Ki is on record?
Its Ki is 10.8 nM.

With `OC[C@@H]1[C@@H](O)[C@@H](O)CN1Cc1cccc(-n2cccc2)c1` as the molecule, how does the Ki read?
The Ki was 3400 nM.

Which Ki does the source give for `OC[C@@H]1[C@@H](O)[C@@H](O)CN1Cc1c[nH]c2c(O)ncnc12` here?
Its Ki is 4.4 nM.

With `Nc1ncnc2c(CN3C[C@H](O)[C@H](O)[C@H]3CO)c[nH]c12` as the molecule, how does the Ki read?
The Ki was 4.1 nM.

For `OC[C@@H]1[C@@H](O)[C@@H](O)CN1Cc1ccc2cccnc2c1`, which Ki is on record?
Its Ki is 720 nM.

Which Ki does the source give for `OC[C@@H]1[C@@H](O)[C@@H](O)CN1Cc1ccc2cccc(O)c2n1` here?
Its Ki is 1000 nM.

With `Cn1c(CN2C[C@H](O)[C@H](O)[C@H]2CO)nc2ccccc21` as the molecule, how does the Ki read?
Its Ki is 2100 nM.

With `OC[C@@H]1[C@@H](O)[C@@H](O)CN1Cc1nccc2ccccc12` as the molecule, how does the Ki read?
The Ki was 750 nM.

With `N#Cc1ccc(CN2C[C@H](O)[C@H](O)[C@H]2CO)cc1` as the molecule, how does the Ki read?
The Ki was 26000 nM.

For `OC[C@@H]1[C@@H](O)[C@@H](O)CN1Cc1ccc(-n2cncn2)cc1`, which Ki is on record?
Its Ki is 1200 nM.

For `Cn1nnc2cc(CN3C[C@H](O)[C@H](O)[C@H]3CO)ccc21`, which Ki is on record?
Its Ki is 720 nM.

With `OC[C@@H]1[C@@H](O)[C@@H](O)CN1Cc1c[nH]c2ccccc12` as the molecule, how does the Ki read?
The Ki was 12000 nM.

With `COc1cccc2c(CN3C[C@H](O)[C@H](O)[C@H]3CO)c[nH]c12` as the molecule, how does the Ki read?
The Ki was 2300 nM.

For `OC[C@@H]1[C@@H](O)[C@@H](O)CN1Cc1cnc2ccccc2c1`, which Ki is on record?
Its Ki is 20000 nM.

For `Nc1ncccc1CN1C[C@H](O)[C@H](O)[C@H]1CO`, which Ki is on record?
Its Ki is 120000 nM.

Source: ChEMBL document CHEMBL1155058, “N-Arylmethyl substituted iminoribitol derivatives as inhibitors of a purine specific nucleoside hydrolase” (Bioorg Med Chem, 2008)
